Active and inactive are the calls of the source. Unless noted, the rule behind the calls is not given here.
Tests used:
Mus musculus [1] = experiment: In vivo antagonism of guanabenz-induced hypothermia in mice after intraperitoneal administration; […]; type: functional, organism-based
Procedure, shortened: (§1)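 Male NMRI mice, 30-32 g, 5 per dose; test drug or vehicle given ip, then 5 min later guanabenz 1 mg/kg ip. Rectal temperature read by thermistor probe 25 min after guanabenz. Inhibition means temperature > 36 °C. […] Active dose range = doses inhibiting in more than 80% of animals.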

[2] = biological target: T1, Adrenergic receptor alpha-2 (Rattus norvegicus, UniProt P22086+P19328+P22909); experiment: In vitro inhibition of binding of [3H]-RX-821002 to alpha-2 adrenergic receptor site in rat brain membranes.; type: cell membranes
T1 sequence (P22086 whole entry): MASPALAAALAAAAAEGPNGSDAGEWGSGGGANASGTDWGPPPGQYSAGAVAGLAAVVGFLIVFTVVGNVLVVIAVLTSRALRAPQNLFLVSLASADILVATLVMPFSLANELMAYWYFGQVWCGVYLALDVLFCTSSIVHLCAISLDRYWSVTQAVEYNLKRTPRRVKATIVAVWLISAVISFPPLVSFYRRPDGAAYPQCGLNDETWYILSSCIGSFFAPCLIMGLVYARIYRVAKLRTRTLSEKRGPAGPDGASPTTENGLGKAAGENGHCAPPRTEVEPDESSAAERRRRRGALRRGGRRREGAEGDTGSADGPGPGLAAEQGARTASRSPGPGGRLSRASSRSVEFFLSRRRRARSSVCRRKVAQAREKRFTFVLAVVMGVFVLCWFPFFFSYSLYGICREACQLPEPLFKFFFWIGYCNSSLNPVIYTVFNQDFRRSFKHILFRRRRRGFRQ
T1 sequence (P19328 whole entry): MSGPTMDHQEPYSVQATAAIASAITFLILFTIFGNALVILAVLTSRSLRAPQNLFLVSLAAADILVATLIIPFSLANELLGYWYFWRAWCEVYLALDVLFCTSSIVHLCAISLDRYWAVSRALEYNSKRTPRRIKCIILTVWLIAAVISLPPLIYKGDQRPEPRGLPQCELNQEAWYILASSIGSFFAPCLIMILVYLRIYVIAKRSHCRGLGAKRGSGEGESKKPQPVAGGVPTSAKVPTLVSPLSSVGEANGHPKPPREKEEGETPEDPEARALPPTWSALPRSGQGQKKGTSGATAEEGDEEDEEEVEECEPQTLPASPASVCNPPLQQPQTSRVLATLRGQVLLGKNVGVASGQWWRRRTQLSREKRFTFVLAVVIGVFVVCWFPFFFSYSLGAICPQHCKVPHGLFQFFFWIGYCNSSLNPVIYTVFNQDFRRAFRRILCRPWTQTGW
T1 sequence (P22909 whole entry): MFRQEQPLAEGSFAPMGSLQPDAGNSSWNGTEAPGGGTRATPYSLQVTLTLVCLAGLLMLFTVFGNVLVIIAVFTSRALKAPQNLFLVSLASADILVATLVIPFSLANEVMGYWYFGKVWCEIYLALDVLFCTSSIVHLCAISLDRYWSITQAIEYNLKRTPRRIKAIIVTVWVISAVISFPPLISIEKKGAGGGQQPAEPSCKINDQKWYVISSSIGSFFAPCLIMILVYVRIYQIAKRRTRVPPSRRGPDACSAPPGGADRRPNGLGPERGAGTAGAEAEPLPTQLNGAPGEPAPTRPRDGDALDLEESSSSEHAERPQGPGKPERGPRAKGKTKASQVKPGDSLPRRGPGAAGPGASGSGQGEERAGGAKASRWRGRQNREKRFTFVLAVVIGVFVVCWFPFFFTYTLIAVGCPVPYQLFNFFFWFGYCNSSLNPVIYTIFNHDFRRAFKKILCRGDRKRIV

[3] = biological target: T2, Adrenergic receptor alpha-1 (Rattus norvegicus, UniProt P15823+P23944+P43140); experiment: In vitro inhibition of specific binding of [3H]- prazosin to alpha-1 adrenergic receptor site in rat brain membranes.; type: cell membranes
T2 sequence (P15823 whole entry): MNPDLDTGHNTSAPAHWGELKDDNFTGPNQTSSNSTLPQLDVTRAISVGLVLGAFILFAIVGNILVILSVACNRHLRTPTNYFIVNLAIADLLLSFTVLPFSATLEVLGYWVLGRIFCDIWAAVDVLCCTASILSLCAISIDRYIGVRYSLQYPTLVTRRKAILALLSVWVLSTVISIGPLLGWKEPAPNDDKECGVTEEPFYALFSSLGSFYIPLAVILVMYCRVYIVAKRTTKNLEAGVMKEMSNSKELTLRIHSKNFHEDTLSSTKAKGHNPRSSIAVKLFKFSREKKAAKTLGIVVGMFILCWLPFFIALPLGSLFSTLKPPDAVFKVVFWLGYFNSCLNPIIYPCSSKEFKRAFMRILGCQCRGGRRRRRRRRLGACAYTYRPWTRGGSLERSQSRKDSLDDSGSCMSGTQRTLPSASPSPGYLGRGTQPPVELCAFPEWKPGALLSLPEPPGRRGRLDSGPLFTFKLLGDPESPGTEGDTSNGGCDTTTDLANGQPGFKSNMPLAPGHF
T2 sequence (P23944 whole entry): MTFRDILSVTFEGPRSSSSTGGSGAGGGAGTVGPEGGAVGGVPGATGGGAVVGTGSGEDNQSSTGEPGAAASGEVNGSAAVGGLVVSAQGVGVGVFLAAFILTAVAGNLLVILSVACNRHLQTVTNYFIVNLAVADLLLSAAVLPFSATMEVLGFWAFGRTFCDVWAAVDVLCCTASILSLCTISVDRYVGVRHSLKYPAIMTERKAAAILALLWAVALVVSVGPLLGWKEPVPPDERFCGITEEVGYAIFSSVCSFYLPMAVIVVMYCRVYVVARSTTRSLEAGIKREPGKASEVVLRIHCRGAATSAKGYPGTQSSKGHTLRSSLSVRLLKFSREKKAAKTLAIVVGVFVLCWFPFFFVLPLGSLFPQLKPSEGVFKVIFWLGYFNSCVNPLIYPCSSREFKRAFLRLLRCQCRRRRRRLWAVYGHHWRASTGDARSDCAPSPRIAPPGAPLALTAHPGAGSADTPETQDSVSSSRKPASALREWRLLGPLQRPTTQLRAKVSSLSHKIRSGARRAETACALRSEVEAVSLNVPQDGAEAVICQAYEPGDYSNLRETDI
T2 sequence (P43140 whole entry): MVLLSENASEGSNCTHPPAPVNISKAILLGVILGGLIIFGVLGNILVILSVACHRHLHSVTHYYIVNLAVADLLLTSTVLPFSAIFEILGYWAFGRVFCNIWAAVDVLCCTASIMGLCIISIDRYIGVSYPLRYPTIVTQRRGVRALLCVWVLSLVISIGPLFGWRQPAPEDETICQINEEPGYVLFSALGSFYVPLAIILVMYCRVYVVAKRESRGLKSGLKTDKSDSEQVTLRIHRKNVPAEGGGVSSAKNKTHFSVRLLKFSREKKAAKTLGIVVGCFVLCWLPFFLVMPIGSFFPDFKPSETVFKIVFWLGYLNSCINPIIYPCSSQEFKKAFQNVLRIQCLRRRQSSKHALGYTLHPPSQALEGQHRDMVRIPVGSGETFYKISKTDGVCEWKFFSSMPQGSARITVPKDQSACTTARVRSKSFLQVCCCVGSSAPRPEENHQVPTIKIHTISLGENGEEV

D(2) dopamine receptor = D(2) dopamine receptor (Rattus norvegicus, UniProt P61169); experiment: In vitro inhibition of specific binding of [3H]-YM 09151-2 to Dopamine receptor D2 site in rat striatal tissue.; type: tissue-based, Striatum
Mus musculus [4] = experiment: In vivo antagonism of guanabenz-induced hypothermia in mice after peroral administration; Inactive; type: functional, organism-based
Procedure, shortened: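 Male NMRI mice (30-32 g), five per dose; vehicle or drug by oral gavage, guanabenz 1 mg/kg ip 35 min later. Rectal temperature by thermistor 25 min post-guanabenz; inhibition scored as temperature > 36 °C. […] Active range is doses giving inhibition in more than 80% of mice.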

Mus musculus [5] = experiment: In vivo antagonism of guanabenz-induced hypothermia in mice after intraperitoneal administration at a dose of 2.5 mg/kg; type: functional; settings: ip; procedure, shortened: as §1
Mus musculus [6] = experiment: In vivo antagonism of guanabenz-induced hypothermia in mice after intraperitoneal administration at a dose of 0.04-10 mg/kg; type: functional; settings: ip; procedure, shortened: as §1
Mus musculus [7] = experiment: In vivo antagonism of guanabenz-induced hypothermia in mice after intraperitoneal administration at a dose of 10-40 mg/kg; type: functional; settings: ip; procedure, shortened: as §1
Mus musculus [8] = experiment: In vivo antagonism of guanabenz-induced hypothermia in mice after intraperitoneal administration; type: functional; settings: ip; procedure, shortened: as §1
Mus musculus [9] = experiment: In vivo antagonism of guanabenz-induced hypothermia in mice after intraperitoneal administration at a dose of 0.63 mg/kg; type: functional; settings: ip; procedure, shortened: as §1
Mus musculus [10] = experiment: In vivo antagonism of guanabenz-induced hypothermia in mice after intraperitoneal administration at a dose of 2.5-10 mg/kg; type: functional; settings: ip
Procedure, shortened: (§2)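 Male NMRI mice, 30-32 g, 5 per dose; test drug or vehicle given ip, then 5 min later guanabenz 1 mg/kg ip. Rectal temperature read by thermistor probe 25 min after guanabenz. Inhibition means temperature > 36 °C. Active dose range = doses inhibiting in more than 80% of animals.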

Mus musculus [11] = experiment: In vivo antagonism of guanabenz-induced hypothermia in mice after peroral administration at a dose of 2.5-40 mg/kg; type: functional; settings: po
Procedure, shortened: (§3)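 Male NMRI mice (30-32 g), five per dose; vehicle or drug by oral gavage, guanabenz 1 mg/kg ip 35 min later. Rectal temperature by thermistor 25 min post-guanabenz; inhibition scored as temperature > 36 °C. Active range is doses giving inhibition in more than 80% of mice.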

Mus musculus [12] = experiment: In vivo antagonism of guanabenz-induced hypothermia in mice after intraperitoneal administration at a dose of 0.63-10 mg/kg; type: functional; settings: ip; procedure, shortened: as §2
Mus musculus [13] = experiment: In vivo antagonism of guanabenz-induced hypothermia in mice after peroral administration at a dose of 10-40 mg/kg; type: functional; settings: po
Procedure, shortened: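 Male NMRI mice (30-32 g) dosed by oral gavage with drug or vehicle; 35 min later, guanabenz 1 mg/kg ip. Rectal temperature was taken 25 min after guanabenz with a thermistor probe. Inhibition meant temperature > 36 °C. Five mice were used per dose. The active dose range is the doses inhibiting hypothermia in more than 80% of animals.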

Mus musculus [14] = experiment: In vivo antagonism of guanabenz-induced hypothermia in mice after intraperitoneal administration at a dose of 10 mg/kg; type: functional; settings: ip; procedure, shortened: as §1
Mus musculus [15] = experiment: In vivo antagonism of guanabenz-induced hypothermia in mice after peroral administration at a dose of 10 mg/kg; type: functional; settings: route oral; procedure, shortened: as §3
Mus musculus [16] = experiment: In vivo antagonism of guanabenz-induced hypothermia in mice after intraperitoneal administration at a dose of 1 mg/kg; type: functional; settings: ip; procedure, shortened: as §1

D(2) dopamine receptor, sequence (P61169 whole entry): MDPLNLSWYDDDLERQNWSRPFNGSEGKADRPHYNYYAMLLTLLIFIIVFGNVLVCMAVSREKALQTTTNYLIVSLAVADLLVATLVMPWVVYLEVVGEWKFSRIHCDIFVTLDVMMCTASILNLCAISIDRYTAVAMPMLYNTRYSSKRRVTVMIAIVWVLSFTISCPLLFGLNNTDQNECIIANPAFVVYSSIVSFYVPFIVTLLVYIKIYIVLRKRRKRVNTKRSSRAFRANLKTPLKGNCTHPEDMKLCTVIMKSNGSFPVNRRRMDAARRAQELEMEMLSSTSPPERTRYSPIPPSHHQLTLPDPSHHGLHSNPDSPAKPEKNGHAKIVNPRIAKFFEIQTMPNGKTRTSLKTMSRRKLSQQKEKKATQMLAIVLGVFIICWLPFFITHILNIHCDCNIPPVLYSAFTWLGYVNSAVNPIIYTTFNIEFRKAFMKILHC

Structure (SMILES)	IC50 [2]	IC50 [3]	IC50 (D(2) dopamine receptor)	also measured
O=C(NCCC1CCN(CC2COc3ccccc3O2)CC1)Nc1ccc(O)cc1 (stereo not given)				NA (Mus musculus [1]): inactive
O=C1Nc2ccccc2CN1CC1CCN(CC2COc3ccccc3O2)CC1 (stereo not given)	25 nM	70 nM	550 nM	
O=C(NC(=S)NCCC1CCN(CC2COc3ccccc3O2)CC1)c1ccccc1 (stereo not given)				NA (Mus musculus [4]): inactive; NA (Mus musculus [1]): inactive
O=C(NCCC1CCN(CC2COc3ccccc3O2)CC1)NC1CCCCC1 (stereo not given)	2 nM	42 nM	35 nM	NA (Mus musculus [4]): inactive; ED50 (Mus musculus [5]): 0.69 mg/kg
COc1ccccc1CC(=O)NCCC1CCN(CC2COc3ccccc3O2)CC1 (stereo not given)	10 nM	70 nM	50 nM	
S=C(NCCC1CCN(CC2COc3ccccc3O2)CC1)Nc1ccccc1 (stereo not given)				ED50 (Mus musculus [6]): 0.02 mg/kg
O=C1N(CCC2CCN(CC3COc4ccccc4O3)CC2)CCN1c1ccc(F)cc1 (stereo not given)				ED50 (Mus musculus [7]): 2.51 mg/kg
CC(C)c1cccc(C(C)C)c1N1CCN(CCC2CCN(CC3COc4ccccc4O3)CC2)C1=O (stereo not given)	36 nM	180 nM	480 nM	
O=C(NCCC1CCN(CC2COc3ccccc3O2)CC1)NCc1ccccc1 (stereo not given)				ED50 (Mus musculus [8]): 1.78 mg/kg
O=C(NCCC1CCN(CC2COc3ccccc3O2)CC1)C(c1ccccc1)c1ccccc1 (stereo not given)				NA (Mus musculus [4]): inactive; NA (Mus musculus [1]): inactive
COc1ccc(NC(=O)NCCC2CCN(CC3COc4ccccc4O3)CC2)cc1 (stereo not given)				ED50 (Mus musculus [9]): 0.27 mg/kg
O=C1Nc2ccccc2CN1CCC1CCN(CC2COc3ccccc3O2)CC1 (stereo not given)	5 nM	18 nM	16 nM	
COc1cc(OC)c(N2CCN(CCC3CCN(CC4COc5ccccc5O4)CC3)C2=O)c(OC)c1 (stereo not given)	4.5 nM	200 nM	320 nM	ED50 (Mus musculus [10]): 0.41 mg/kg; ED50 (Mus musculus [11]): 1.07 mg/kg
c1ccc2c(c1)OCC(C1=NCCN1)O2 (stereo not given) [IDAZOXAN]			> 10000 nM	ED50 (Mus musculus [12]): 0.31 mg/kg; ED50 (Mus musculus [13]): 0.89 mg/kg
CCOc1cccc(OCC)c1N1CCN(CCC2CCN(CC3COc4ccccc4O3)CC2)C1=O (stereo not given)	4 nM	70 nM	135 nM	ED50 (Mus musculus [14]): 0.89 mg/kg; ED50 (Mus musculus [11]): 0.53 mg/kg
O=C(NCCC1CCN(CC2COc3ccccc3O2)CC1)Oc1ccccc1 (stereo not given)				NA (Mus musculus [4]): inactive; NA (Mus musculus [1]): inactive
COC(=O)[C@@H]1[C@H]2C[C@H]3c4[nH]c5ccccc5c4CCN3C[C@@H]2CC[C@@H]1O [YOHIMBINE]			1130 nM	ED50 (Mus musculus [15]): 1.23 mg/kg; ED50 (Mus musculus [16]): 0.56 mg/kg
O=C(Cc1ccccc1[N+](=O)[O-])NCCC1CCN(CC2COc3ccccc3O2)CC1 (stereo not given)	1 nM	11.5 nM	1.8 nM	
O=C(NCCC1CCN(CC2COc3ccccc3O2)CC1)c1ccccc1[N+](=O)[O-] (stereo not given)	2 nM	20 nM	25 nM	
Cc1cccc(C)c1N1CCN(CCC2CCN(CC3COc4ccccc4O3)CC2)C1=O (stereo not given)	1.8 nM	85 nM	80 nM	ED50 (Mus musculus [10]): 0.41 mg/kg; ED50 (Mus musculus [13]): 5.01 mg/kg

Source: ChEMBL document CHEMBL1133675, “New substituted 1-(2,3-dihydrobenzo[1, 4]dioxin-2-ylmethyl)piperidin-4-yl derivatives with alpha(2)-adrenoceptor antagonist activity” (J Med Chem, 2000)
